Results from ChEMBL document CHEMBL4028868, “Click-Chemistry-Mediated Synthesis of Selective Melanocortin Receptor 4 Agonists” (J Med Chem, 2017).

Experiments:
[1] = target: T1, Melanocortin receptor 3 (Homo sapiens, UniProt P41968); assay: Agonist activity at EYFP-fused human MC3R expressed in HEK293 cells after 16 to 20 hrs by CRE-driven reporter assay; assay type: functional, cell-based
In short: (§1)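 HEK293 monoclonal lines carrying a single receptor/9×CRE-d2EYFP construct, selected with puromycin and FACS-sorted, kept in low-fluorescence DMEM. EYFP imaged with bright-field images, normalized to cell coverage, corrected for unstimulated cells and scaled to α-MSH maximum. Four-parameter fit constrained to minimum 0, at least three independent experiments.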

[2] = target: T1, Melanocortin receptor 3; assay: Agonist activity at EYFP-fused human MC3R expressed in HEK293 cells at 3000 nM after 16 to 20 hrs by CRE-driven reporter assay relative to alpha-MSH; assay type: functional, cell-based
In short: as §1, with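 “DMEM. Seeded at 50,000 cells/well and treated after 24 h for 16–20 h with 11-point 3-fold dilutions (3.3 μM to […]) in triplicate, vehicle 0.5% v/v DMSO.” for “DMEM.”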

[3] = target: T2, Melanocortin receptor 4 (Homo sapiens, UniProt P32245); assay: Agonist activity at EYFP-fused human MC4R expressed in HEK293 cells after 16 to 20 hrs by CRE-driven reporter assay; assay type: functional, cell-based
[4] = target: T3, Melanocortin receptor 5 (Homo sapiens, UniProt P33032); assay: Agonist activity at EYFP-fused human MC5R expressed in HEK293 cells after 16 to 20 hrs by CRE-driven reporter assay; assay type: functional, cell-based; in short: as §1
[5] = target: T3, Melanocortin receptor 5; assay: Agonist activity at EYFP-fused human MC5R expressed in HEK293 cells at 3000 nM after 16 to 20 hrs by CRE-driven reporter assay relative to alpha-MSH; assay type: functional, cell-based
In short: as §1, with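 “DMEM. Seeded at 50,000 cells/well and treated after 24 h for 16–20 h with 11-point 3-fold dilutions (3.3 μM to […]) in triplicate, vehicle 0.5% v/v DMSO.” for “DMEM.”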

[6] = target: T2, Melanocortin receptor 4; assay: Agonist activity at EYFP-fused human MC4R expressed in HEK293 cells assessed as increase in cAMP accumulation after 30 mins by luminescent enzymatic complementation based assay; assay type: functional, cell-based
[7] = target: T1, Melanocortin receptor 3; assay: Agonist activity at EYFP-fused human MC3R expressed in HEK293 cells after 16 to 20 hrs by CRE-driven reporter assay relative to alpha-MSH; assay type: functional, cell-based; in short: as §1
[8] = target: T3, Melanocortin receptor 5; assay: Agonist activity at EYFP-fused human MC5R expressed in HEK293 cells after 16 to 20 hrs by CRE-driven reporter assay relative to alpha-MSH; assay type: functional, cell-based; in short: as §1
[9] = target: T2, Melanocortin receptor 4; assay: Agonist activity at EYFP-fused human MC4R expressed in HEK293 cells at 3000 nM after 16 to 20 hrs by CRE-driven reporter assay relative to alpha-MSH; assay type: functional, cell-based
In short: as §1, with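 “DMEM. Seeded at 50,000 cells/well and treated after 24 h for 16–20 h with 11-point 3-fold dilutions (3.3 μM to […]) in triplicate, vehicle 0.5% v/v DMSO.” for “DMEM.”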

[10] = target: T2, Melanocortin receptor 4; assay: Agonist activity at EYFP-fused human MC4R expressed in HEK293 cells assessed as increase in cAMP accumulation at 3000 nM after 30 mins by luminescent enzymatic complementation based assay relative to alpha-MSH; assay type: functional, cell-based
In short: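 MC4R-expressing HEK293 cells seeded at 50,000/well and switched after 24 h to HBSS with 500 μM IBMX. Ligand was added as 11-point series in triplicate for 30 min. Cells were lysed and incubated with enzyme fragments and substrate at room temperature in the dark for at least 4 h. Luminescence from enzyme complementation was background-corrected and normalized to the α-MSH maximum, with at least three independent experiments.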

[11] = species on record: Homo sapiens; assay: Selectivity ratio of EC50 for EYFP-fused human MC3R expressed in HEK293 cells to EC50 for EYFP-fused human MC4R expressed in HEK293 cells; assay type: cell-based

T3 sequence (P33032 whole entry, the tested form may be a part): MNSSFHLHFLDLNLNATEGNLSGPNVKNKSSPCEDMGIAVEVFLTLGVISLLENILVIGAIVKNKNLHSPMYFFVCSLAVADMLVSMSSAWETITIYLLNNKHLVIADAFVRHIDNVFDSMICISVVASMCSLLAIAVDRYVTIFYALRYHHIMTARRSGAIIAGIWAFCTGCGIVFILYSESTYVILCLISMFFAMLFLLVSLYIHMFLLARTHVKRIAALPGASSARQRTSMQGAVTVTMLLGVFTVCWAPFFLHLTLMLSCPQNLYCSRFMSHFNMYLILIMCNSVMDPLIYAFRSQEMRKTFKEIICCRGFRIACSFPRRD
T1 sequence (P41968 whole entry, the tested form may be a part): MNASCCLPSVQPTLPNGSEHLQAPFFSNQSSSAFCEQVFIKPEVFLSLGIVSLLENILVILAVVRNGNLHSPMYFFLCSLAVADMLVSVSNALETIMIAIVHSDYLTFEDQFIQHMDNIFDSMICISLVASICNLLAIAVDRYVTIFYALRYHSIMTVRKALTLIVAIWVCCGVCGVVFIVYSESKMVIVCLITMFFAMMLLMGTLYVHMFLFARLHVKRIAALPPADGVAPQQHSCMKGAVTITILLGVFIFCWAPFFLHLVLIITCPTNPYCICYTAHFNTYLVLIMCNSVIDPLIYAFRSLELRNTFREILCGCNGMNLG
T2 sequence (P32245 whole entry, the tested form may be a part): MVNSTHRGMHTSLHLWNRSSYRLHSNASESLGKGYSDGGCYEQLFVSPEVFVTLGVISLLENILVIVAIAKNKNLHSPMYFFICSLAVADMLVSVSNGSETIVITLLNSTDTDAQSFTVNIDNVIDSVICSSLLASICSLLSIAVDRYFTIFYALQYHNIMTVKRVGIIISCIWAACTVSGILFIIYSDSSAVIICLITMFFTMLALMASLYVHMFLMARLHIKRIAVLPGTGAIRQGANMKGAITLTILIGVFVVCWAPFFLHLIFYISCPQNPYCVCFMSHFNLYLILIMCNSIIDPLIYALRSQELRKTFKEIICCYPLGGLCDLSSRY

Structure (SMILES) | EC50 [1] | Emax [2] | EC50 [3] | EC50 [4] | Emax [5] | EC50 [6] | Emax [7] | Emax [8] | Emax [9] | Emax [10] | Ratio EC50 [11]
CSCC[C@H](NC(=O)[C@@H]1Cc2cn(nn2)C[C@H](NC(=O)[C@@H](N)CCCCN)C(=O)N[C@@H](Cc2cnc[nH]2)C(=O)N[C@H](Cc2ccccc2)C(=O)N[C@@H](C)C(=O)N[C@@H](Cc2c[nH]c3ccccc23)C(=O)N1)C(=O)O | > 3000 nM | 10% | 258 nM | > 3000 nM | 5% | 684 nM | – | – | – | – | –
CC[C@@H](C)[C@H]1NC(=O)[C@H](Cc2cnc[nH]2)NC(=O)[C@@H](NC(=O)[C@@H](N)CCCCN)Cn2cc(nn2)C[C@@H](C(=O)N[C@@H](CCSC)C(=O)O)NC(=O)[C@H](Cc2c[nH]c3ccccc23)NC(=O)[C@H](CCCNC(=N)N)NC1=O | > 3000 nM | 0% | > 3000 nM | > 3000 nM | 0% | > 3000 nM | – | – | 42% | 13% | –
CSCC[C@H](NC(=O)[C@@H]1Cc2cn(nn2)C[C@H](NC(=O)[C@@H](N)CCCCN)C(=O)N[C@@H](Cc2cnc[nH]2)C(=O)N[C@H](Cc2ccccc2)C(=O)N[C@@H](CCCNC(=N)N)C(=O)N[C@@H](C)C(=O)N1)C(=O)O | 1910 to 3000 nM | 17% | > 3000 nM | 809 to 3000 nM | 18% | > 3000 nM | – | – | 19% | 16% | –
CSCC[C@H](NC(=O)[C@@H]1Cc2cn(nn2)C[C@H](NC(=O)[C@@H](N)CCCCN)C(=O)N[C@@H](C)C(=O)N[C@H](Cc2ccccc2)C(=O)N[C@@H](CCCNC(=N)N)C(=O)N[C@@H](Cc2c[nH]c3ccccc23)C(=O)N1)C(=O)O | 633 nM | – | 2.8 nM | 375 nM | – | 28.8 nM | 104% | 130% | – | – | –
CC(=O)N[C@@H](CCCNC(=N)N)C(=O)N[C@H]1CSSC[C@@H](C(N)=O)NC(=O)[C@H](Cc2c[nH]c3ccccc23)NC(=O)[C@H](CCCNC(=N)N)NC(=O)[C@@H](Cc2ccccc2)NC(=O)[C@H](Cc2c[nH]cn2)NC(=O)[C@@H](C)NC1=O | – | – | – | 110 nM | – | – | – | – | – | – | –
CSCC[C@H](NC(=O)[C@@H]1Cc2cn(nn2)C[C@H](NC(=O)[C@@H](N)CCCCN)C(=O)N[C@@H](Cc2cnc[nH]2)C(=O)N[C@H](Cc2ccccc2)C(=O)N[C@@H](CCCNC(=N)N)C(=O)N[C@@H](Cc2csc3ccccc23)C(=O)N1)C(=O)O | 821 nM | – | 7.6 nM | > 3000 nM | 59% | 63.7 nM | 96% | – | – | – | –
CSCC[C@H](NC(=O)[C@@H]1Cc2cn(nn2)C[C@H](NC(=O)[C@@H](N)CCCCN)C(=O)N[C@@H](Cc2cnc[nH]2)C(=O)N[C@H](C)C(=O)N[C@@H](CCCNC(=N)N)C(=O)N[C@@H](Cc2c[nH]c3ccccc23)C(=O)N1)C(=O)O | > 3000 nM | 33% | 112 nM | > 3000 nM | 8% | 943 nM | – | – | – | – | –

The next lines start with results.

EC50 [1] | Emax [2] | EC50 [3] | EC50 [4] | Emax [5] | EC50 [6] | Emax [7] | Emax [8] | Emax [9] | Emax [10] | Structure (SMILES) | Ratio EC50 [11]
> 3000 nM | 32% | 678 nM | > 3000 nM | 1% | 792 nM | – | – | – | – | CSCC[C@H](NC(=O)[C@@H]1Cc2cn(nn2)C[C@H](NC(=O)[C@@H](N)CCCCN)C(=O)N[C@@H](Cc2cnc[nH]2)C(=O)N[C@@H](Cc2ccccc2)C(=O)N[C@@H](CCCNC(=N)N)C(=O)N[C@@H](Cc2c[nH]c3ccccc23)C(=O)N1)C(=O)O | –
19.4 nM | – | 1.4 nM | 137 nM | – | 2 nM | 111% | 123% | – | – | CSCC[C@H](NC(=O)[C@@H]1Cc2cn(nn2)C[C@H](NC(=O)[C@H](C)N)C(=O)N[C@@H](Cc2cnc[nH]2)C(=O)N[C@H](Cc2ccccc2)C(=O)N[C@@H](CCCNC(=N)N)C(=O)N[C@@H](Cc2c[nH]c3ccccc23)C(=O)N1)C(=O)O | –
291 nM | – | 11.4 nM | 752 nM | – | 43.3 nM | 102% | 85% | – | – | CSCC[C@H](NC(=O)[C@@H]1Cc2cn(nn2)C[C@H](NC(=O)[C@@H](N)CCCNC(=N)N)C(=O)N[C@@H](Cc2cnc[nH]2)C(=O)N[C@H](Cc2ccccc2)C(=O)N[C@@H](CCCNC(=N)N)C(=O)N[C@@H](Cc2c[nH]c3ccccc23)C(=O)N1)C(=O)O | –
162 nM | – | 2.3 nM | 635 nM | – | 17.9 nM | 107% | 126% | – | – | C[C@H](NC(=O)[C@@H]1Cc2cn(nn2)C[C@H](NC(=O)[C@@H](N)CCCCN)C(=O)N[C@@H](Cc2cnc[nH]2)C(=O)N[C@H](Cc2ccccc2)C(=O)N[C@@H](CCCNC(=N)N)C(=O)N[C@@H](Cc2c[nH]c3ccccc23)C(=O)N1)C(=O)O | –
123 nM | – | 1.8 nM | 299 nM | – | 9.2 nM | 105% | 120% | – | – | CSCC[C@H](NC(=O)[C@@H]1Cc2cn(nn2)C[C@H](NC(=O)[C@@H](N)CCCCN)C(=O)N[C@@H](Cc2cnc[nH]2)C(=O)N[C@H](Cc2ccccc2)C(=O)N[C@@H](CCCNC(=N)N)C(=O)N[C@@H](Cc2c[nH]c3ccccc23)C(=O)N1)C(=O)O | 70
> 3000 nM | 0% | > 3000 nM | > 3000 nM | 0% | > 3000 nM | – | – | 48% | 28% | CSCC[C@H](NC(=O)[C@@H]1Cc2cn(nn2)C[C@H](NC(=O)[C@@H](N)CCCCN)C(=O)N[C@@H](Cc2c[nH]c3ccccc23)C(=O)N[C@H](Cc2ccccc2)C(=O)N[C@@H](CCCNC(=N)N)C(=O)N[C@@H](Cc2cnc[nH]2)C(=O)N1)C(=O)O | –
> 3000 nM | 16% | 185 nM | > 3000 nM | 3% | 720 nM | – | – | – | – | CSCC[C@H](NC(=O)[C@@H]1Cc2cn(nn2)CCC[C@H](N)C(=O)N[C@@H](Cc2cnc[nH]2)C(=O)N[C@H](Cc2ccccc2)C(=O)N[C@@H](CCCNC(=N)N)C(=O)N[C@@H](Cc2c[nH]c3ccccc23)C(=O)N1)C(=O)O | –
160 nM | – | 3.2 nM | 916 nM | – | 9.6 nM | 112% | 106% | – | – | CSCC[C@H](NC(=O)[C@@H]1Cc2cn(nn2)[C@@H](CCCNC(=N)N)C(=O)N[C@@H](Cc2cnc[nH]2)C(=O)N[C@H](Cc2ccccc2)C(=O)N[C@@H](CCCNC(=N)N)C(=O)N[C@@H](Cc2c[nH]c3ccccc23)C(=O)N1)C(=O)O | –
> 3000 nM | 12% | 318 nM | > 3000 nM | 9% | 730 nM | – | – | – | – | CSCC[C@H](NC(=O)[C@@H]1Cc2cn(nn2)C[C@H](NC(=O)[C@@H](N)CCCCN)C(=O)N[C@@H](Cc2cnc[nH]2)C(=O)N[C@H](Cc2ccccc2)C(=O)N[C@@H](CCCN)C(=O)N[C@@H](Cc2c[nH]c3ccccc23)C(=O)N1)C(=O)O | –
> 3000 nM | 40% | 12.7 nM | > 3000 nM | 13% | 124 nM | – | – | – | – | CSCC[C@H](NC(=O)[C@@H]1Cc2cn(nn2)C[C@H](NC(=O)[C@@H](N)CCCCN)C(=O)N[C@@H](Cc2cnc[nH]2)C(=O)N[C@H](Cc2ccccc2)C(=O)N[C@@H](CCCCN)C(=O)N[C@@H](Cc2c[nH]c3ccccc23)C(=O)N1)C(=O)O | –
